Assay outcomes (PubChem BioAssay)
Sampled rows, rich in hits. Any-hit rate of the full collection: about 4.7%.
IMP-1 inh-1 = inhibitors of Pseudomonas aeruginosa IMP-1 metallo-beta-lactamase; purified IMP-1, nitrocefin hydrolysis, epi-absorbance fluorescence; inhibition, % at 5.6 µM; hit rate 0.45% among 290,000;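 active means inhibition above the mean plus 3 SD of all compounds in the same screening run, cut at about 4.5% in these data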
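System – purified recombinant IMP-1 beta-lactamase · Input – IMP-1 dispensed at 0.2 nM · Timing – 15 min preincubation plus 25 min reaction at 25 °C · Signal – Epi-absorbance fluorescence, 480 nm excitation, 530 nm emission · Measure – percent IMP-1 inhibition derived from blank-referenced optical density · Controls – Enzyme-plus-DMSO low control, enzyme-free DMSO high control · Replication – singlicate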
aSyn 5UTR inh = 5' untranslated region of α-synuclein, MLPCN primary screen; alpha-synuclein 5'UTR reporter, inhibitor activity; inhibition, % (tested at 7.5 µM); hit rate 0.82% among 300,000; AID 1813; in the data active means inhibition above about 60%;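 further: H4 neuroglioblastoma cells stably carrying SNCA 5'UTR luciferase fusion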
Mdm2 MdmX PPI = inhibitors of human Mdm2/MdmX interaction; SaOS-2 split-luciferase Mdm2/MdmX complementation, luminescence; inhibition, % at 8 µM; O15151+Q00987; hit rate 3% among 330,000;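 active means inhibition of at least 50% at 8 µM in the primary screen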
VIM-2 inhibitor = inhibitors of Pseudomonas aeruginosa VIM-2 metallo-beta-lactamase | purified VIM-2, nitrocefin hydrolysis, epi-absorbance fluorescence | inhibition, % at 5.6 µM | hit rate 0.89% among 290,000 | AID 1527;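 active means inhibition above the mean of all tested compounds plus 3 SD, cutoff set per screening run, cut at about 7.5% in these data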;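 further: red hydrolysis product quenches plate fluorescence so inhibitors raise well fluorescence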
697 NFkB inh = inhibitors of the PMA/ionomycin-induced NF-kB reporter in 697 B cells; AID 435022; 697 B-cell NF-kB luciferase reporter, 16 h; inhibition, % at 4 µM; hit rate 0.33% among 330,000; in the data active means inhibition above about 35%
Jurkat NFkB inh = inhibitors of the PMA/ionomycin-induced NF-kB reporter in Jurkat cells | PMA/ionomycin-induced NF-kB luciferase reporter, luminescence | inhibition, % at 4 µM | hit rate 0.53% among 330,000 | AID 435003; in the data active means inhibition above about 50%
IMP-1 inh-2 = selectivity counter-screen for VIM-2 inhibitors: IMP-1 metallo-beta-lactamase inhibitors. shares compounds with VIM-2 inhibitor. purified IMP-1, nitrocefin hydrolysis, epi-absorbance fluorescence. inhibition, % at 5.6 µM. 1,300 tested, under 10 active. AID 1856; call rule not given here
VIM-2 FRET ctr = counter-screen for VIM-2 inhibitors: epi-absorbance artifacts via FRET. shares compounds with VIM-2 inhibitor. purified VIM-2, CCF2 FRET substrate hydrolysis. inhibition, % at 5.6 µM. hit rate 23% among 1,300. AID 1857;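 active means inhibition above the mean of all tested compounds plus 3 SD, cut at about 19% in these data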
TEM-1 inh = blocks E. coli TEM-1 beta-lactamase in VIM-2 selectivity screen | shares compounds with VIM-2 inhibitor | hit rate 3% among 1,300 | inhibition, % at 5.6 µM | Purified TEM-1, nitrocefin hydrolysis, epi-absorbance fluorescence;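 active means inhibition above that campaign's mean inhibition plus 3 SD, cut at about 0.46% in these data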
Target sequence (P62593 whole entry, looked up): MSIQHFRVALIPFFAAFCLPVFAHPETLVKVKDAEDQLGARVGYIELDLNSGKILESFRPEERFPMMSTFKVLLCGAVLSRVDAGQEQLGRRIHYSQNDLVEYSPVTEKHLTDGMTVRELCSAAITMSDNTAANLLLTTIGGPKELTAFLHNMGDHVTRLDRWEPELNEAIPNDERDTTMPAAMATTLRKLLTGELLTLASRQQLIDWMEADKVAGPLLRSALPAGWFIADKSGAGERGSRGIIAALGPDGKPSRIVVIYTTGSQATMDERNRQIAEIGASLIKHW
VIM-2 confirm 2 = confirmation of P. aeruginosa VIM-2 metallo-beta-lactamase inhibitors; purified VIM-2, nitrocefin hydrolysis, epi-absorbance; hit rate 96% among 1,300; shares compounds with VIM-2 inhibitor; AID 2187; inhibition, % at 5.6 µM;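 active means inhibition of the VIM-2 beta-lactamase enzyme above about 11% from the earlier first-round screen, limit read from the data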
Of the large screens only hits and unclear results are named; the others gave an inactive call (follow-up assays come after a bar, where shown).

COc1ccc(CNCC(O)(c2ccc(F)cc2)c2ccc(F)cc2)cc1OC	none
O=C(C1=C(O)C(=O)N(Cc2cccnc2)C1c1ccccn1)c1cccs1 (stereo unspecified)	VIM-2 inhibitor 16 | IMP-1 inh-2 inactive | VIM-2 FRET ctr 41 | TEM-1 inh inactive | VIM-2 confirm 2 32
Cc1nc2ccccc2c2oc(C(=O)N3CCN(C4CCCCC4)CC3)cc12	VIM-2 inhibitor 19 | IMP-1 inh-2 inactive | VIM-2 FRET ctr inactive | TEM-1 inh inactive | VIM-2 confirm 2 38
Cn1cc(Cl)c(-c2n[nH]c(=S)n2C2CCCCC2)n1	VIM-2 inhibitor 42 | IMP-1 inh-2 inactive | VIM-2 FRET ctr 60 | TEM-1 inh inactive | VIM-2 confirm 2 43
O=c1c2cccc3c2c(nn1CN1CCOCC1)-c1ccccc1-3	VIM-2 inhibitor 26 | IMP-1 inh-2 inactive | VIM-2 FRET ctr inactive | TEM-1 inh inactive | VIM-2 confirm 2 33
Cc1cc(C)n2cc(CSCc3ccccc3)nc2n1	none
Cc1sc2ncn(CC(=O)NCC(=O)N3CCN(c4ccccc4F)CC3)c(=O)c2c1C	none
CCc1cc(=O)oc2cc(C)cc(OCC(=O)NC3CCN(Cc4ccccc4)CC3)c12	VIM-2 inhibitor 12.8 | IMP-1 inh-2 inactive | VIM-2 FRET ctr inactive | TEM-1 inh inactive | VIM-2 confirm 2 23.6
N#Cc1c(-c2ccccc2)nc(SCc2cccc(Cl)c2)[nH]c1=O	none
Cc1cc(NCCCn2ccnc2)n2nc(-c3ccc(Cl)cc3)cc2n1	VIM-2 inhibitor 38.5 | IMP-1 inh-2 inactive | VIM-2 FRET ctr inactive | TEM-1 inh inactive | VIM-2 confirm 2 46.7
CSc1nnc2c3cc(F)ccc3n(C)c2n1	VIM-2 inhibitor 13.8 | IMP-1 inh-2 inactive | VIM-2 FRET ctr inactive | TEM-1 inh inactive | VIM-2 confirm 2 24.3
COc1ccccc1C(=O)NCC(=O)OCC(=O)c1cccc2ccccc12	none (no result: IMP-1 inh-1, VIM-2 inhibitor)
Cc1cc(=O)n2c3ccccc3n(CC(O)CN3CCN(CCO)CC3)c2c1C#N (stereo unspecified)	VIM-2 inhibitor 22 | IMP-1 inh-2 inactive | VIM-2 FRET ctr inactive | TEM-1 inh inactive | VIM-2 confirm 2 38
CN1CCN(Cc2cc(=O)oc3cc4c(cc23)CCC4)CC1	VIM-2 inhibitor 18 | IMP-1 inh-2 inactive | VIM-2 FRET ctr inactive | TEM-1 inh inactive | VIM-2 confirm 2 30
CCN1CCN(Cc2cc(=O)oc3cc4c(cc23)CCC4)CC1	VIM-2 inhibitor 13 | IMP-1 inh-2 inactive | VIM-2 FRET ctr inactive | TEM-1 inh inactive | VIM-2 confirm 2 31
CCN(CC)CCSc1nnc2c3cc(F)ccc3n(Cc3ccccc3)c2n1	VIM-2 inhibitor 23 | IMP-1 inh-2 inactive | VIM-2 FRET ctr inactive | TEM-1 inh inactive | VIM-2 confirm 2 37
CC(Nc1nc(-c2ccc(F)cc2)cs1)c1nc2cc(Cl)c(Cl)cc2n1CCCO (stereo unspecified)	none (no result: IMP-1 inh-1, VIM-2 inhibitor)
Cc1nnc(NC(=O)c2cc(-c3ccncc3)nc3c(C)cccc23)s1	none
CC1CCC(C(C)C)C(OC(=O)CSc2nccc(=O)[nH]2)C1 (stereo unspecified)	none
COCCCNC(=O)c1cc2c(=O)n3cccc(C)c3nc2s1	VIM-2 inhibitor 18 | IMP-1 inh-2 inactive | VIM-2 FRET ctr inactive | TEM-1 inh inactive | VIM-2 confirm 2 23
NC(=O)C(c1ccc(Cl)cc1)c1ccc(Sc2ccc(Cl)cc2)nn1 (stereo unspecified)	none
O=C(c1cc(-c2ccccc2)nn1-c1ccccc1)N1CCN(S(=O)(=O)c2ccc(F)cc2)CC1	none (no result: IMP-1 inh-1, VIM-2 inhibitor)
c1ccc2c(c1)oc1c(NCCCn3ccnc3)ncnc12	VIM-2 inhibitor 56 | IMP-1 inh-2 inactive | VIM-2 FRET ctr inactive | TEM-1 inh inactive | VIM-2 confirm 2 60
CC(C)C(NC(=O)c1ccccc1F)C(=O)Nc1nccs1 (stereo unspecified)	none
CCc1nc2cc(C)nn2c2nc3ccccc3n12	VIM-2 inhibitor 16 | IMP-1 inh-2 inactive | VIM-2 FRET ctr inactive | TEM-1 inh inactive | VIM-2 confirm 2 26
Cc1nn(-c2ccccc2)c(C)c1/C=N/NC(=O)c1cc(C2CC2)[nH]n1	none
O=C(Nc1nc2ccccc2s1)c1ccc(Cl)s1	none
NS(=O)(=O)c1cccc(NC(=O)c2ccc(S(=O)(=O)N3CCCCCC3)cc2)c1	none (no result: IMP-1 inh-1, aSyn 5UTR inh, VIM-2 inhibitor)
COc1cc(OC)c2nc(C)c3c(c2c1)N(c1ccc(O)cc1)CC3	VIM-2 inhibitor 56.5 (no result: Mdm2 MdmX PPI, 697 NFkB inh, Jurkat NFkB inh) | IMP-1 inh-2 inactive | VIM-2 FRET ctr inactive | TEM-1 inh inactive | VIM-2 confirm 2 68.9
OCCNc1ncnc2c1sc1nc(N3CCOCC3)c3c(c12)CCC3	none
Cc1cc(NCCCn2ccnc2)n2nc(-c3ccc(F)cc3)cc2n1	VIM-2 inhibitor 41 | IMP-1 inh-2 inactive | VIM-2 FRET ctr inactive | TEM-1 inh 3.0 | VIM-2 confirm 2 67
Cc1nn2c(-c3ccc(S(=O)(=O)N4CCN(CCO)CC4)o3)nnc2c2ccccc12	VIM-2 inhibitor 26 | IMP-1 inh-2 inactive | VIM-2 FRET ctr inactive | TEM-1 inh inactive | VIM-2 confirm 2 35
O=[N+]([O-])c1cccc(-c2nc(-c3ccccn3)no2)c1	none
COc1ccc(S(=O)(=O)N2CCOCC2)cc1NC(=O)CN1C(=O)CN(C)C1=O	none (no result: IMP-1 inh-1, aSyn 5UTR inh, VIM-2 inhibitor)
Cc1ccc(S(=O)(=O)NCc2ccco2)c(C)c1C	none
O=C(CN1CCOCC1)Nc1ncc(Cc2ccccc2Cl)s1	none
Cc1cc(=O)n2c3ccccc3n(CC(O)CN3CCN(Cc4ccccc4)CC3)c2c1C#N (stereo unspecified)	VIM-2 inhibitor 14 | IMP-1 inh-2 inactive | VIM-2 FRET ctr inactive | TEM-1 inh inactive | VIM-2 confirm 2 33
CN1CCN(CCCn2cnc3c(=O)oc4ccccc4c32)CC1	VIM-2 inhibitor 21 | IMP-1 inh-2 inactive | VIM-2 FRET ctr inactive | TEM-1 inh inactive | VIM-2 confirm 2 40
CC1=C(C(=O)O)N2C(=O)C(NC(=O)c3nn(C)cc3[N+](=O)[O-])C2SC1 (stereo unspecified)	VIM-2 inhibitor 15 | IMP-1 inh-2 inactive | VIM-2 FRET ctr 33 | TEM-1 inh inactive | VIM-2 confirm 2 21
CCCCn1c(-c2cccnc2)n[nH]c1=S	VIM-2 inhibitor 20 | IMP-1 inh-2 inactive | VIM-2 FRET ctr 32 | TEM-1 inh inactive | VIM-2 confirm 2 22
CC(=O)c1c(Cl)nc2cccc3c2c1-c1ccccc1C3=O	VIM-2 inhibitor 20 | IMP-1 inh-2 inactive | VIM-2 FRET ctr inactive | TEM-1 inh inactive | VIM-2 confirm 2 31
CCCC(=O)Nc1ccc(C(=O)NNC(=O)COc2ccc(Br)c(C)c2)cc1	none
O=C(c1ccc(-n2cncn2)c([N+](=O)[O-])c1)N1CCN(S(=O)(=O)c2ccc(Cl)cc2)CC1	none
O/N=C/c1cccc[n+]1CCCCCC[n+]1ccccc1/C=N/O	none
c1ccc2sc(SCSc3nc4ccccc4s3)nc2c1	none
